A short description of test [1]: inhibitors of TNFa-induced NFkB p65 translocation, primary screen, imaging, HUVEC, MLSMR starter and 10KST1 sets (AID 438;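 active = inhibition above 20% together with a positive visual image hit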;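 also: compound added about 3h40 before a 20 min TNFalpha stimulation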;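 as to inhibition: signal is the nuclear over cytoplasmic p65 intensity ratio per well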). Conditions: HUVEC TNFa-induced p65 nuclear translocation; cell count: measured here: nuclei count (cytotoxicity indicator), at 2.08 µM; inhibition: at 2 µM, stronger effect = higher value, 0% TNFa-plus-vehicle, 100% no-TNFa wells.
A short description of test [2]: endothelial E-selectin expression blockers – imaging, HUVEC, immunofluorescence, MLSMR starter and 10KST1 sets, primary screen (AID 487;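 active = visually confirmed hit in the image check and inhibition above 20%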;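 as to inhibition: signal is fraction of cell area covered by stained E-selectin grains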;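 as to nuclei count: 100% = median nuclei count of all wells on the same plate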). As to conditions: HUVEC TNFalpha-induced E-selectin immunofluorescence imaging, at 2 µM; inhibition: stronger effect = higher value; nuclei count: measured here: cell number, toxicity.
The nature of test [3]: Primary imaging screen for DUSP6 inhibitors that restore phospho-Erk in transfected HeLa cells, chemical complementation (AID 609;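 active = compounds giving at least 50% inhibition in the cell-based MKP-3 phosphatase rescue imaging test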;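 as to inhibition: phospho-Erk level distribution per well compared with pooled transfected vehicle control wells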). As to conditions: HeLa MKP-3 transfected, phospho-Erk imaging KS statistic, at 10 µM, cells stimulated with TPA for 15 min.
The target of test [4] is Dual specificity protein phosphatase 6 (Homo sapiens) (UniProt Q16828). Described as above. Conditions: HeLa MKP-3 transfected, phospho-Erk imaging KS statistic; at 10 µM; stronger effect = higher value; cells stimulated with TPA for 15 min.
The target in test [5] is Voltage-gated potassium channel subunit beta-2 (Rattus norvegicus) (UniProt P62483). Kind of test: inhibitors of rat Kvbeta2 reductase activity – biochemical, NADPH fluorescence, primary screen (AID 622;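 active = fluorescence slope higher than the sample average by over 3 SD, cut at about -0.22 in these data, passing the limit was not always enough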;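 also: slope of raw intensity against log time taken from 70 to 1610 s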). As to conditions: recombinant KvBeta, 4-cyanobenzaldehyde reduction, at 10 µM, stronger effect = higher value.
Test [6] shares this target. The experiment in a line: enhancers of rat Kvbeta2 NADPH turnover – biochemical, NADPH fluorescence, primary screen (AID 623;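 active = NADPH fluorescence slope more negative than the mean of all samples by about 3 SD, 99.7% confidence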;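 also: fluorescence intensity change per second fitted from 20 to 320 s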). Conditions: Recombinant KvBeta, NADPH fluorescence decrease slope, 10 min; at 10 µM; stronger effect = lower value.
In test [7] the target is Alpha-2C adrenergic receptor (Homo sapiens) (UniProt P18825). Kind of test: compounds altering alpha2C-coupled GIRK flux – cell-based, HEK293 alpha2C/GIRK1/2, thallium flux, primary screen (AID 624;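 active = fluorescence slope after compound addition differing from the mean of all screened samples at 99.7% confidence, in either direction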;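 also: slope of fluorescence ratio to pre-addition baseline per second over 15 to 24 s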). Conditions: thallium flux BTC fluorescence, at 10 µM, actives lie on both sides.
Test [8] is described as follows: inhibitors of larval lipid processing in zebrafish, primary screen, whole organism, PED6 fluorescence, gall bladder and intestine (AID 686).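 Also: larvae 5 to 7 days old with five fish per well; signal comes from phospholipase A2 cleavage of quenched PED6 carried via bile; overnight exposure to compound and PED6 before scoring.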 As to conditions: Zebrafish larvae PED6 lipid processing, fluorescence scoring; screened at 20 µM (by protocol). The essentials: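 system = live zebrafish larvae aged 5-7 days, whole organism | probe or stimulus = ingested quenched lipid PED6 at 100 nM | doses = 20 µM single dose | timing = overnight exposure | detection = fluorescence microscopy with visual scoring of gall bladder and intestine | read-out = visual per-well fluorescence inhibition score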

Test [9] in a line: loss of swimming-algae plug formation – whole organism, Chlamydomonas reinhardtii, WT vs cilia-less mutant, absorbance, 96-well, primary screen (AID 463189;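 active = inhibition at or above 50% relative to wild type and mutant plate controls; inactive = inhibition below 50%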;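 also: 0% = wild type cc124 cells in DMSO and 100% = ciliumless bld1 mutant cells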). Conditions: Chlamydomonas reinhardtii gravitaxis, OD600 absorbance, 2 days; at 10 µM; stronger effect = higher value.
[10] abbreviates: measured here: cell density z-score.
Setting [11] is: measured here: nuclear c-Myc green intensity z-score.
Where [12] appears, read: measured here: nuclear pErk red intensity z-score, stronger effect = higher value.

Active and inactive are the calls of the source.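 The calls were made as follows, unless noted: active = a full or partial loss of lipid-probe fluorescence in the fish gall bladder, intestine or both, judged by eye; inactive = no fluorescence loss, or compound toxic to the fish.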

Voltage-gated potassium channel subunit beta-2 (Rattus norvegicus), sequence (P62483 whole entry, looked up): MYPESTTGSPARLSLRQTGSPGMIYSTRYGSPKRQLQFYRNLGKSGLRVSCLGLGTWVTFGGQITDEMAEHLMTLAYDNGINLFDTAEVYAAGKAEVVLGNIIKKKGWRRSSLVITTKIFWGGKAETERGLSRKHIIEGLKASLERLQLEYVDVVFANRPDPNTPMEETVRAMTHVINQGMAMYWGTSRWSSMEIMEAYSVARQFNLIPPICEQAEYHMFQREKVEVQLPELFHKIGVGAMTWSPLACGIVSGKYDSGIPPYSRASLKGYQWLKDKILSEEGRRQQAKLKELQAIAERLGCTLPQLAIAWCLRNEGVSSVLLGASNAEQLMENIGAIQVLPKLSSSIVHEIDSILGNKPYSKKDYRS
Dual specificity protein phosphatase 6 (Homo sapiens), sequence (Q16828 whole entry, looked up): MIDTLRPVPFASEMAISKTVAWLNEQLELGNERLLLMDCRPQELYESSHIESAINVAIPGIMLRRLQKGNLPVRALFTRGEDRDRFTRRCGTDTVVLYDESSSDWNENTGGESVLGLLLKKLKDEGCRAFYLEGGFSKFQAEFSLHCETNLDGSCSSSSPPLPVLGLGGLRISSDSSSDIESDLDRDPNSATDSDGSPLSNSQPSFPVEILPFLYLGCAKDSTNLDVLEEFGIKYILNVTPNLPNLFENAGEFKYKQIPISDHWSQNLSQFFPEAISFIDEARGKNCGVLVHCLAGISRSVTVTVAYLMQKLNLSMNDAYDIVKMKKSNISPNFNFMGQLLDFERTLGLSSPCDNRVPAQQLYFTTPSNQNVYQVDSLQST
Alpha-2C adrenergic receptor (Homo sapiens), sequence (P18825 whole entry, looked up): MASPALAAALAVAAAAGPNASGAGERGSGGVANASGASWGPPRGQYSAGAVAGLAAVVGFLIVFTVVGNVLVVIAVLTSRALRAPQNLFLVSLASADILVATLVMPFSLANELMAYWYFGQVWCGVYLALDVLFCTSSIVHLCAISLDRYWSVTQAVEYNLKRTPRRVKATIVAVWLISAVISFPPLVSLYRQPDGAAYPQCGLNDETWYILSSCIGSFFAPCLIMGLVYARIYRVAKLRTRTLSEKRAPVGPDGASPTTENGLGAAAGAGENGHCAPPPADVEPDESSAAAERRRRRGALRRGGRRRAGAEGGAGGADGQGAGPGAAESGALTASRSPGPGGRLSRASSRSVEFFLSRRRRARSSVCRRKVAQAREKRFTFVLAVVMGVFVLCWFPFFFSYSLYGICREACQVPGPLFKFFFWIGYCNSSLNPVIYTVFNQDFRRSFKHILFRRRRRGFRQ

Regarding `CCOc1ccc(C2C(C#N)=C(N)SC(N)=C2C#N)cc1OC`, in [1], the cell count stood at 654. Further, the inhibition is -21.3% (inactive) in test [1], 22.8% (inactive) in test [2], -3.95% (inactive) in test [4] and 5.29% (inactive) in [9]. This molecule also gave a nuclei count in test [2] of 177%. Further, the z-score in [3] (setting [10]) was 0.539; in test [3] (setting [11]), -1.2; in test [3] (setting [12]), 0.0794. The fluorescence slope in [5] is -0.291 (inactive). In addition, in [6], the NADPH fluorescence slope was -3e-05 (inactive). In addition, in test [7], the slope is 0.00675 (inactive). The outcome in test [8] was inactive.
For `Cc1nc2sc3c(NCc4ccco4)ncnc3c2c2c1COC(C)(C)C2`, in [1], the cell count is 595. The inhibition in test [1] was -11% (inactive); in [2], -84.2% (inactive); in [4], -2.69% (inactive); in test [9], 45.7% (inactive). The molecule further showed a nuclei count in test [2] of 181%. In addition, the values for the z-score in test [3] (setting [10]), in test [3] (setting [11]) and in [3] (setting [12]) were -1.22, -0.424 and 1.05, respectively. Further, the fluorescence slope in test [5] was -0.373 (inactive). For the same molecule, the NADPH fluorescence slope in [6] is -3e-05 (inactive). Further, the slope in test [7] is 0.00585 (inactive). Moreover, in [8], the call was inactive.
In the case of `CN=c1sc2ccccc2n1CC(O)COc1ccccc1` (centres undefined), the cell count in test [1] was 462. Also, the inhibition in [1] was -11% (inactive); in test [2], -95.8% (inactive); in test [4], -0.624% (inactive); in test [9] it was -3.38% (inactive). In addition, the nuclei count in test [2] worked out at 204%. Moreover, the figures for the z-score in [3] (setting [10]), in test [3] (setting [11]) and in [3] (setting [12]) were -0.699, 0.37 and 0.00223, respectively. Besides, the fluorescence slope in test [5] is -0.362 (inactive). Also, the NADPH fluorescence slope in test [6] was -2.9e-05 (inactive). In [7], the slope is 0.00426 (inactive). For the same molecule, the molecule was classed as inactive in test [8].
In the case of `Cc1c(-c2cccs2)[n+](=O)c2c(n1[O-])CCCC2`, the cell count in test [1] is 431. In addition, the inhibition in [1] was -16.7% (inactive); in test [2] it was -128% (inactive); in test [4], 15% (inactive); in test [9] it was 15.1% (inactive). This molecule also returned a nuclei count in test [2] of 164%. Moreover, the values for the z-score in test [3] (setting [10]), in test [3] (setting [11]) and in test [3] (setting [12]) were 1.59, -0.562 and -0.0919, respectively. Besides, the fluorescence slope in [5] is -0.419 (inactive). Moreover, the NADPH fluorescence slope in test [6] was -1.1e-05 (inactive). In [7], the slope was 0.0072 (inactive). In addition, in test [8], the molecule was called inactive.
Consider `Clc1ccc(-c2cn3c(n2)CCC3)cc1`, for which, in [1], the cell count turned out to be 567. In addition, the inhibition is -16.9% (inactive) in [1], 0.7% (inactive) in test [2], -6.86% (inactive) in test [4] and 3.42% (inactive) in [9]. Besides, in [2], the nuclei count turned out to be 171%. Moreover, the z-score in test [3] (setting [10]) was -1.6; in test [3] (setting [11]) it was 1.21; in test [3] (setting [12]) it was 1.33. In addition, the fluorescence slope in test [5] was -0.504 (inactive). In addition, the NADPH fluorescence slope in test [6] was -9.3e-05 (inactive). In addition, in test [7], the slope was 0.00501 (inactive). Besides, in test [8], the call was inactive.
With `COC(=O)c1sc(NC(=O)C(C)C)c(C(=O)OC)c1C`, in [1], the cell count was found to be 354. Moreover, the inhibition is -0.5% (inactive) in [1], 29.8% (inactive) in [2], 3.42% (inactive) in test [4] and -7.45% (inactive) in [9]. The nuclei count in test [2] was 93.5%. Further, the z-score is -0.757 in test [3] (setting [10]), -0.742 in test [3] (setting [11]) and 1.06 in [3] (setting [12]). Also, the fluorescence slope in test [5] was -0.426 (inactive). Besides, the NADPH fluorescence slope in [6] was -1.5e-05 (inactive). In addition, the slope in test [7] is 0.00623 (inactive). In addition, in test [8], the call was inactive.
As for `Cc1cc2c(c(=O)n1Cc1cccnc1)C(c1ccccc1)C(C#N)=C(N)O2` (centres undefined), the cell count in test [1] amounted to 550. For the same molecule, the inhibition in test [1] is -28.8% (inactive); in test [2] it was -50% (inactive); in test [4] it was -6.06% (inactive); in [9] it was 22.9% (inactive). Besides, the nuclei count in test [2] came out at 160%. For the same molecule, the z-score was -0.164 in test [3] (setting [10]), -2.06 in [3] (setting [11]) and -1.42 in [3] (setting [12]). The fluorescence slope in test [5] is -0.537 (inactive). Moreover, the NADPH fluorescence slope in [6] was -2.7e-05 (inactive). Further, the slope in test [7] was 0.00757 (inactive). In addition, the call in [8] was inactive.
Regarding `O=c1/c(=C\c2cccn2-c2ccccc2)sc2nc3ccccc3n12`, the cell count in test [1] was found to be 640. The inhibition in test [1] is -5.8% (inactive); in test [2] it was -42.1% (inactive); in test [4] it was 3.56% (inactive); in test [9] it was 9.26% (inactive). The molecule also had a nuclei count in test [2] of 99.1%. Also, the results for the z-score in test [3] (setting [10]), in test [3] (setting [11]) and in test [3] (setting [12]) were -0.282, 0.665 and 0.128, respectively. Moreover, the fluorescence slope in [5] is -0.181 (inactive). Also, in [6], the NADPH fluorescence slope is 8.6e-06 (inactive). For the same molecule, in test [7], the slope is 0.00666 (inactive). The call in test [8] was inactive.
Consider `Cn1cc(Br)cc2nc(C(F)(F)F)nc1-2`, for which the cell count in test [1] was determined as 534. Besides, the inhibition in test [1] is -11.2% (inactive); in [2], -143% (inactive); in test [4] it was 29.7% (inactive); in test [9] it was 20% (inactive). Besides, the nuclei count in test [2] came out at 133%. The z-score is 0.955 in test [3] (setting [10]), -1.14 in [3] (setting [11]) and -0.53 in test [3] (setting [12]). Further, the fluorescence slope in test [5] is -0.532 (inactive). In addition, in test [6], the NADPH fluorescence slope was -2.5e-05 (inactive). Also, the slope in test [7] was 0.00656 (inactive). Besides, the molecule was classed as inactive in test [8].
On to `COC(=O)CC1=C(C(=O)OC)C(c2ccc3c(c2Cl)OCO3)C(C#N)=C(N)O1` (centres undefined), for which the cell count in test [1] came to 505. Further, the inhibition in test [1] was -3% (inactive); in test [2], -43.9% (inactive); in test [4], 15% (inactive); in [9], 21.8% (inactive). In [2], this molecule returned a nuclei count of 146%. Further, the z-score is 1.11 in test [3] (setting [10]), -0.928 in test [3] (setting [11]) and -0.541 in test [3] (setting [12]). Besides, the fluorescence slope in [5] was -0.319 (inactive). The NADPH fluorescence slope in test [6] was -2.9e-06 (inactive). For the same molecule, in [7], the slope was 0.00617 (inactive). Also, the call in test [8] was inactive.
As for `CC1C[C@@]2(NC(=O)NC2=O)C(C)CN1C` (some centres undefined), the cell count in [1] came out at 510. The inhibition in test [1] is -6.8% (inactive); in test [2], -91.9% (inactive); in [4] it was -3.98% (inactive); in [9], 6.02% (inactive). In addition, in test [2], the nuclei count came out at 118%. Further, the results for the z-score in test [3] (setting [10]), in [3] (setting [11]) and in test [3] (setting [12]) were 1.06, -0.13 and -0.779, respectively. For the same molecule, in test [5], the fluorescence slope was -0.499 (inactive). Also, the NADPH fluorescence slope in [6] was -0.000117 (inactive). Moreover, the slope in [7] was 0.00539 (inactive). The molecule was classed as inactive in test [8].
With `COc1cccc(C2/C(=C(/O)c3cnn(-c4ccccc4)c3C)C(=O)C(=O)N2CCN(C)C)c1OC` (centres undefined), the cell count in test [1] was found to be 502. Besides, the inhibition in test [1] was 6.3% (inactive); in test [2], -119% (inactive); in test [4], -7.01% (inactive); in test [9], 8.54% (inactive). For the same molecule, the nuclei count in [2] was found to be 152%. Also, the z-score in [3] (setting [10]) was -0.295; in test [3] (setting [11]), 0.206; in test [3] (setting [12]) it was -1.1. Moreover, in [5], the fluorescence slope is -0.506 (inactive). In addition, the NADPH fluorescence slope in test [6] is -2.1e-05 (inactive). In addition, the slope in test [7] is 0.00541 (inactive). The molecule was called inactive in test [8].
Take `CCCCOC(=O)C(C)c1c(C)[nH]c(=S)[nH]c1=O` (centres undefined): the cell count in test [1] amounted to 479. The inhibition was -1.2% (inactive) in test [1], -142% (inactive) in [2], -3.5% (inactive) in test [4] and 11.1% (inactive) in [9]. Further, the nuclei count in [2] came to 138%. Moreover, the z-score in [3] (setting [10]) is 0.126; in test [3] (setting [11]), 0.523; in test [3] (setting [12]) it was -0.0829. Moreover, in test [5], the fluorescence slope is -0.505 (inactive). Besides, the NADPH fluorescence slope in test [6] is -3.9e-05 (inactive). Besides, the slope in test [7] was 0.00553 (inactive). For the same molecule, the molecule was classed as inactive in [8].

As usually defined, the inhibition is the drop in the measured response relative to a control, in per cent.

Source of the values: PubChem BioAssay.
